Columns and labels:
V79 = test: Inhibitory activity against hypoxic Chinese hamster cells(V-79) in culture by colony formation assay; type: functional; conditions: Cricetulus griseus, read-out: ED50 (the source's name)
CHO [1] = test: Radiosensitizing activity against chinese hamster cells was determined in the presence of the sensitizer under nitrogen at a concentration of 1.0 mM; type: functional, Cricetulus griseus
Procedure, shortened: (§1)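 V-79 Chinese hamster monolayers (exponentially growing, MEM with 15% fetal calf serum), about 200 cells per dish. Made hypoxic by purging sealed containers with 95% N2/5% CO2 for 1 h. Drug at maximum nontoxic concentration (1 mM or less) for 2 h at 37 °C. Cobalt-60 irradiation, 1400 rad, at room temperature. Medium replaced, colonies counted after 6 days; % survival.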

[2] = Sensitizer enhancement ratio was determined by dividing the Do value obtained from the control radiation survival curve by the Do value obtained from the radiation survival curve; type: functional
CHO [3] = test: Radiosensitizing activity against chinese hamster cells was determined in the presence of the sensitizer under nitrogen at a concentration of 0.010 mM; type: functional, Cricetulus griseus; procedure, shortened: as §1
[4] = Sensitizer enhancement ratio(SER) was determined; type: functional

Row | SMILES | EC50 (V79) | Survivals (CHO [1]) | SER [2] | Survivals (CHO [3]) | SER [4]
1 | COCC(O)Cn1c(C(F)(F)F)nc2ccc([N+](=O)[O-])cc21 (stereo unspecified) | 3000 µM | 17.6% | 1.2 |  | 
2 | COCC(O)Cn1c(S(C)(=O)=O)nc2ccccc21 (stereo unspecified) | 3200 µM | 25.8% | 1 |  | 
3 | COCC(O)Cn1c(C(F)(F)F)nc2ccccc21 (stereo unspecified) | > 5000 µM | 22% | 1.1 |  | 
4 | CCOC(=O)Cn1c([N+](=O)[O-])nc2ccc([N+](=O)[O-])cc21 | 6 µM |  |  | 22.9% | 1
5 | COCC(O)Cn1c(C#N)nc2ccccc21 (stereo unspecified) | 1200 µM | 23% | 1 |  | 
6 | COCC(O)Cn1c(C(F)(F)F)nc2cc([N+](=O)[O-])ccc21 (stereo unspecified) | > 5000 µM | 13.8% | 1.4 |  | 
7 | CCOC(=O)Cn1c([N+](=O)[O-])nc2cc([N+](=O)[O-])ccc21 | 16 µM | 26.7% |  |  | 1
8 | CCOC(=O)Cn1c([N+](=O)[O-])nc2ccccc21 | 300 µM | 2.7% | 2.3 |  | 
9 | COCC(O)Cn1c(C(C)=O)nc2cc([N+](=O)[O-])ccc21 (stereo unspecified) | > 5000 µM | 11.3% | 1.2 |  | 
10 | COCC(O)Cn1c(C(C)=O)nc2ccccc21 (stereo unspecified) | > 5000 µM | 23% | 1 |  | 
11 | COCC(O)Cn1c(C(N)=O)nc2ccccc21 (stereo unspecified) | > 5000 µM | 21% | 1.1 |  | 
12 | COCC(O)Cn1c([N+](=O)[O-])nc2ccccc21 (stereo unspecified) | 4800 µM | 9.4% | 2 |  | 
